Assay results as given in ChEMBL document CHEMBL4052634, “Covalent inhibitors of LgtC: A blueprint for the discovery of non-substrate-like inhibitors for bacterial glycosyltransferases” (Bioorg Med Chem, 2017).
Blank lines part the entries; values can stand above or below the compound they belong to. The source made the active and inactive calls.

How the values were obtained:
[1] = tested on: Neisseria meningitidis; assay: Inhibition of Neisseria meningitidis alpha-1,4-galactosyltransferase at 25 to 100 uM using lactose as substrate preincubated for 10 mins in presence of UDP-Gal followed by substrate addition measured after 20 mins
How it was run: (§1)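 LgtC pre-incubated 10 min at 30 °C with inhibitor (DMSO, 10% final) and UDP-Gal 28 µM in 13 mM HEPES pH 7.0 with MnCl2 5 mM, CIP 10 U/mL, lysozyme 1 mg/mL, 0.01% Triton; lactose 2 mM then added, 20 min at 30 °C; malachite green absorbance at 620 nm converted via UDP calibration; triplicate.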

[2] = tested on: Neisseria meningitidis; assay: Inhibition of Neisseria meningitidis alpha-1,4-galactosyltransferase at 25 to 50 uM using lactose as substrate preincubated for 10 mins in presence of UDP-Gal followed by substrate addition measured after 20 mins; how it was run: as §1
[3] = Binding affinity to L-lysine assessed as adduct formation at 0.06 mmol by 1H NMR analysis
How it was run: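 Lysine (0.06 mmol in D2O) mixed with inhibitor (0.06 mmol) in d6-DMSO in an NMR tube by shaking; 1H-NMR spectra at 400 MHz, 298 K, taken at time points over 0-190 min.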

[4] = tested on: Neisseria meningitidis; assay: Inhibition of Neisseria meningitidis alpha-1,4-galactosyltransferase C246S mutant expressed in Escherichia coli BL21(DE3) at 100 uM using lactose as substrate in presence of UDP-Gal measured after 20 min by malachite green dye-based assay
How it was run: (§2)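 Mutant LgtC (His-tag purified, Superdex 200), DTT-activated (10 mM, 1:1, 30 min, 30 °C), no pre-incubation with inhibitor. Final: 2 mM lactose, 28 µM UDP-Gal, 5 mM MnCl2, phosphatase CIP 10 U/mL, lysozyme 1 mg/mL, 0.01% Triton, 13 mM HEPES pH 7.0, 10% DMSO; 20 min, 30 °C. UDP read at 620 nm vs UDP calibration, background-corrected; triplicate.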

[5] = target: Intestinal-type alkaline phosphatase (Bos taurus) (UniProt P19111); assay: Inhibition of calf intestinal alkaline […] at 0.1 to 100 uM using UDP as substrate after 20 mins by malachite green dye-based assay
Sequence of Intestinal-type alkaline phosphatase (Bos taurus) (P19111 20-506 limits assumed): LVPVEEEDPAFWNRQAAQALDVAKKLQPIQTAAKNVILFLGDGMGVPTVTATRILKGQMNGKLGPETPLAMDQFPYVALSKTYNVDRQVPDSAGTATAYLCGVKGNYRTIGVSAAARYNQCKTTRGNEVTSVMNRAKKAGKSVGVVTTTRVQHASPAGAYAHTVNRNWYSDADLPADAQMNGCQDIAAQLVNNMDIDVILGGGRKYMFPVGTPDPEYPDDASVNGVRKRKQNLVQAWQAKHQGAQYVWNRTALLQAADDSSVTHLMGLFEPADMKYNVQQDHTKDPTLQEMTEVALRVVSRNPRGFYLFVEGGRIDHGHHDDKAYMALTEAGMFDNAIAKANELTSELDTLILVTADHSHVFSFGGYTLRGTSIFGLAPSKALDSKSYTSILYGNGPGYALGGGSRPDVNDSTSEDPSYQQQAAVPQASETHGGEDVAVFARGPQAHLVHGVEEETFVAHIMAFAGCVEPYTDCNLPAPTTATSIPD

[6] = target: T1, Galactoside alpha-(1,2)-fucosyltransferase 2 (Homo sapiens) (UniProt Q10981); assay: Inhibition of human fucosyltransferase2 at 150 uM using alpha-lactose as substrate in presence of GDP-Fuc measured after 20 mins by malachite green dye-based assay
T1 sequence (whole entry): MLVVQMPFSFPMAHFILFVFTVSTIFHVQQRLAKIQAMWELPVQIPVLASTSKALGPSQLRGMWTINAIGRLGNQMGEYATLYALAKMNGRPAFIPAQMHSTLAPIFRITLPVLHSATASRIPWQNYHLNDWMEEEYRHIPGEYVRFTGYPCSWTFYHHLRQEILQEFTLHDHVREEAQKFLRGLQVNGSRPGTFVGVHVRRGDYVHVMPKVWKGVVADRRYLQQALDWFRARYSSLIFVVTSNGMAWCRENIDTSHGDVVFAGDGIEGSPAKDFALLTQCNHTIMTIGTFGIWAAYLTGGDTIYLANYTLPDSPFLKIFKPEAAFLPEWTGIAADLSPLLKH

[7] = tested on: Neisseria meningitidis; assay: Inhibition of Neisseria meningitidis alpha-1,4-galactosyltransferase at 0.1 to 100 uM using lactose as substrate after 20 mins in presence of UDP-Gal and measured in presence of varying acceptor concentration by malachite green dye-based assay
How it was run: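 Activated LgtC with inhibitor (0.1-100 µM), UDP-Gal 28 µM, lactose varied 2-50 mM, MnCl2 5 mM, CIP 10 U/ml, lysozyme 1 mg/ml, 0.01% Triton in 13 mM HEPES pH 7.0, no pre-incubation; 20 min at 30 °C, donor turnover 20-50%; malachite green detection of UDP; triplicate.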

[8] = Inhibition of Neisseria meningitidis alpha-1,4-galactosyltransferase using lactose as substrate in presence of UDP-Gal measured after 20 min by malachite green dye-based assay
How it was run: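 Recombinant LgtC, pre-activated with DTT (10 mM, 1:1, 30 min, 30 °C). Reaction contained MnCl2 5 mM, CIP 10 U/mL, lysozyme 1 mg/mL, Triton 0.01%, 13 mM HEPES pH 7.0, lactose 2 mM, inhibitor 0.1–100 µM (10% DMSO final), UDP-Gal 28 µM. No pre-incubation; 20 min at 30 °C. Released phosphate read by malachite green at 620 nm against a UDP calibration curve. Turnover adjusted to 20–50%. IC50 from sigmoidal fit of background-corrected % activity; at least triplicate.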

[9] = tested on: Neisseria meningitidis; assay: (§3) Inhibition of Neisseria meningitidis alpha-1,4-galactosyltransferase assessed as enzyme activity at 100 uM using beta-lactose as substrate in presence of UDP-Gal donor/lactose acceptor incubated for 20 mins measured after diafiltration by colorimetric analysis (reference value: 85 %)
How it was run: (§4)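 DTT-activated LgtC pre-incubated with inhibitor (100 µM) or DMSO plus UDP-Gal 28 µM, 10 min at 30 °C; lactose 2 mM added, 20 min at 30 °C. Activity measured in samples taken before, and after diafiltration (10 kDa cut-off, 4 °C, two 50 min spins with one HEPES pH 7.0 wash), under standard conditions (2 mM lactose, 28 µM UDP-Gal, 20 min, 30 °C), malachite green readout.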

[10] = tested on: Neisseria meningitidis; assay: Competitive inhibition of Neisseria meningitidis alpha-1,4-galactosyltransferase at 1 to 5 uM using lactose as substrate measured after 20 mins in presence of fixed concentration of UDP-Gal donor and varying concentration of lactose acceptor by Dixon/Cornish-Bowden plot analysis
How it was run: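 Acceptor kinetics using standard protocol without pre-incubation: DTT-activated LgtC, UDP-Gal fixed at 100 µM, inhibitor 1, 2, 3, 4, 5 µM, lactose 5, 15, 25 mM, with 5 mM MnCl2, CIP 10 U/ml, lysozyme 1 mg/ml, 0.01% Triton, 13 mM HEPES pH 7.0, 10% DMSO; 20 min at 30 °C, donor turnover <10%; UDP released read by malachite green.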

[11] = Binding affinity to L-serine assessed as covalent adduct formation at 0.06 mmol by 1H NMR analysis
How it was run: (§5)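 Amino acid (0.06 mmol; cysteine in d6-DMSO, serine in D2O) added to inhibitor (0.06 mmol) in d6-DMSO in an NMR tube, mixed by shaking; 1H-NMR (400 MHz) recorded at 298 K at time points from 0-190 min to follow adduct formation.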

[12] = tested on: Neisseria meningitidis; assay: Inhibition of Neisseria meningitidis alpha-1,4-galactosyltransferase C246A mutant expressed in Escherichia coli BL21(DE3) at 100 uM using lactose as substrate in presence of UDP-Gal measured after 20 min by malachite green dye-based assay; how it was run: as §2
[13] = species on record: Bos taurus; assay: Inhibition of bovine beta-1,4-galactosyltransferase at 100 uM using GLcNAc as substrate in presence of UDP-Gal measured after 20 mins by malachite green dye-based assay
[14] = Binding affinity to L-cysteine assessed as covalent adduct formation at 0.06 mmol by 1H NMR analysis; conditions: TDE = time-dependent effect; how it was run: as §5
[15] = tested on: Neisseria meningitidis; assay: as §3, with “substrate preincubated for 10 mins” for “substrate”, “donor followed by substrate addition” for “donor/lactose acceptor”, “before” for “after”, “84%)” for “85 %)”; how it was run: as §4
[16] = tested on: Pasteurella multocida; assay: Inhibition of Pasteurella multocida alpha-2,3-sialyltransferase at 150 uM using beta-lactose as substrate in presence of CMP-Neu5Ac measured after 20 mins by malachite green dye-based assay
[17] = tested on: Neisseria meningitidis; assay: Binding affinity to Neisseria meningitidis alpha-1,4-galactosyltransferase assessed as covalent adduct formation at 100 uM after 20 mins by mass spectrometric analysis
How it was run: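 LgtC stock without DTT activation, diluted in 13 mM HEPES pH 7.0, incubated with inhibitor (100 or 50 µM, added in DMSO; 10% final DMSO) for 20 min at 30 °C; samples injected directly for electrospray MS to detect protein-inhibitor adducts.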

inhibition [1]: inactive
SMILES: Cc1nn(-c2ccccc2)c(O)c1Cc1ccccc1C(F)(F)F

inhibition [2]: inactive
inhibition [1]: inactive
SMILES: COc1ccc(/C=C2\SC(=S)N(c3ccccc3)C2=O)cc1Br

SMILES: CC1=NN(c2ccccc2)C(=O)/C1=C\c1ccccc1C(F)(F)F
Activity [3]: inactive
inhibition [4]: Active
inhibition [5]: inactive
inhibition [6]: inactive
inhibition [7]: inactive
IC50 [8]: 27 µM
inhibition [9]: 23%
inhibition [10]: Active
Activity [11]: inactive
inhibition [12]: inactive
inhibition [13]: inactive
Activity [14]: Tde
inhibition [15]: 30%
inhibition [16]: inactive
Activity [17]: Active
